In ChEMBL document CHEMBL1132288, “Synthesis and in vitro pharmacology of a series of new chiral histamine H3-receptor ligands: 2-(R and S)-Amino-3-(1H-imidazol-4(5)-yl)propyl ether derivatives” (J Med Chem, 1999):
The source made the active and inactive calls. The calls are words filed in the database; no cut-off is given here.

Columns and labels:
[1] = target: Histamine H3 receptor (Rattus norvegicus) (UniProt Q9QYN8); test: Binding affinity for Histamine H3 receptor
Outline: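 Affinity for the H3 receptor measured in an in vitro binding assay by displacement of the radioligand [3H]R-(α)-methylhistamine.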

Histamine H3 receptor [2] = target: T1, Histamine H3 receptor (Rattus norvegicus, UniProt Q9QYN8); test: Binding affinity of compound against Histamine H3 receptor
Outline: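 Displacement of the radioligand [3H]R-(α)-methylhistamine from the histamine H3 receptor in an in vitro receptor binding assay.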

[3] = target: Histamine H3 receptor (Rattus norvegicus) (UniProt Q9QYN8); conditions: 10e-8 M
[4] = target: Histamine H3 receptor (Rattus norvegicus) (UniProt Q9QYN8); conditions: Striatum; 10e-8 M
[5] = target: Histamine H3 receptor (Rattus norvegicus) (UniProt Q9QYN8); conditions: filed as antagonist
[6] = target: Histamine H3 receptor (Rattus norvegicus) (UniProt Q9QYN8); conditions: filed as antagonist; 10e-6 M
[7] = target: Histamine H3 receptor (Rattus norvegicus) (UniProt Q9QYN8); conditions: filed as antagonist; remark: listed apart in the source
[8] = target: Histamine H3 receptor (Rattus norvegicus) (UniProt Q9QYN8); conditions: Striatum; filed as antagonist; 10e-6 M
[9] = target: Histamine H3 receptor (Rattus norvegicus) (UniProt Q9QYN8); test: Agonistic activity, Histamine H3 receptor dependent activation of G-proteins with GTP gamma-[35S] autoradiography of rat striatal tissue sections. at 10e-5 M conc.; half-maximal response; format: functional; conditions: filed as partial agonist
Outline: (§1)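 Rat brain tissue sections were incubated with the test compound at the stated concentrations together with GTPγ[35S], then washed and dried. Film autoradiograms were digitized and quantified against [14C] standards. Responses were read from cerebral cortex and striatum, four animals per region, with cerebellum (no H3 receptors) as a nonspecific-effect control.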

[10] = target: Histamine H3 receptor (Rattus norvegicus) (UniProt Q9QYN8); test: Agonistic activity, Histamine H3 receptor dependent activation of G-proteins with GTP gamma-[35S] autoradiography of rat cortical tissue sections. at 10e-5 M conc.; half-maximal response; format: functional; conditions: filed as partial agonist; outline: as §1
[11] = target: Histamine H3 receptor (Rattus norvegicus) (UniProt Q9QYN8); conditions: filed as antagonist; 10e-5 M
[12] = target: Histamine H3 receptor (Rattus norvegicus) (UniProt Q9QYN8); conditions: filed as antagonist, 10e-6 M
[13] = target: Histamine H3 receptor (Rattus norvegicus) (UniProt Q9QYN8); conditions: Striatum, 10e-5 M
[14] = target: Histamine H3 receptor (Rattus norvegicus) (UniProt Q9QYN8); conditions: Striatum, filed as antagonist, 10e-6 M
[15] = target: Histamine H3 receptor (Rattus norvegicus) (UniProt Q9QYN8); conditions: filed as antagonist; 10e-8 M
[16] = target: Histamine H3 receptor (Rattus norvegicus) (UniProt Q9QYN8); conditions: Striatum; filed as antagonist; 10e-8 M
[17] = target: Histamine H3 receptor (Rattus norvegicus) (UniProt Q9QYN8); conditions: filed as antagonist; 10e-5 M; remark: listed apart in the source
[18] = target: Histamine H3 receptor (Rattus norvegicus) (UniProt Q9QYN8); conditions: Striatum; filed as antagonist; 10e-5 M
[19] = target: Histamine H3 receptor (Rattus norvegicus) (UniProt Q9QYN8); test: Agonistic activity, Histamine H3 receptor dependent activation of G-proteins with GTP gamma-[35S] autoradiography of rat cortical tissue sections. at 10e-5 M conc.;no response above basal; format: functional; outline: as §1
[20] = target: Histamine H3 receptor (Rattus norvegicus) (UniProt Q9QYN8); test: Agonistic activity, Histamine H3 receptor dependent activation of G-proteins with GTP gamma-[35S] autoradiography of rat striatal tissue sections. at 10e-5 M conc.;no response above basal; format: functional; outline: as §1
[21] = target: Histamine H3 receptor (Rattus norvegicus) (UniProt Q9QYN8); test: Agonistic activity, Histamine H3 receptor dependent activation of G-proteins with GTP gamma-[35S] autoradiography of rat striatal tissue sections. at 10e-5 M conc.; maximal response; format: functional; conditions: filed as agonist; outline: as §1
[22] = target: Histamine H3 receptor (Rattus norvegicus) (UniProt Q9QYN8); test: Agonistic activity, Histamine H3 receptor dependent activation of G-proteins with GTP gamma-[35S] autoradiography of rat cortical tissue sections. at 10e-5 M conc.; maximal response; format: functional; conditions: filed as agonist; outline: as §1
[23] = target: Histamine H3 receptor (Rattus norvegicus) (UniProt Q9QYN8); conditions: filed as agonist; 10e-5 M
[24] = target: Histamine H3 receptor (Rattus norvegicus) (UniProt Q9QYN8); conditions: filed as antagonist; 10e-6 M; remark: listed apart in the source
[25] = target: Histamine H3 receptor (Rattus norvegicus) (UniProt Q9QYN8); test: Agonistic activity, H3-receptor dependent activation of G-proteins with GTP gamma-[35S] autoradiography of rat striatal tissue sections. at 10e-5 M conc.; maximal response; format: functional; conditions: filed as agonist; outline: as §1
[26] = target: Histamine H3 receptor (Rattus norvegicus) (UniProt Q9QYN8); test: Agonistic activity, H3-receptor dependent activation of G-proteins with GTP gamma-[35S] autoradiography of rat cortical tissue sections. at 10e-5 M conc.; maximal response; format: functional; conditions: filed as agonist; outline: as §1
Histamine H3 receptor [27] = target: T1, Histamine H3 receptor; test: PKi was measured by Histamine H3 receptor binding assay (N-alpha-MeHA) on rat cerebral cortex.; format: tissue-based
Outline: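 Affinity measured by displacement of the radioligand [3H]R-(α)-methylhistamine in an in vitro H3-receptor binding assay.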

[28] = target: Histamine H3 receptor (Rattus norvegicus) (UniProt Q9QYN8); test: Agonistic activity, Histamine H3 receptor dependent activation of G-proteins with GTP gamma-[35S] autoradiography of rat cortical tissue sections. at 10e-5 M conc.; weak response (between half-maximal and basal; format: functional; conditions: filed as partial agonist; outline: as §1
[29] = target: Histamine H3 receptor (Rattus norvegicus) (UniProt Q9QYN8); test: Agonistic activity, Histamine H3 receptor dependent activation of G-proteins with GTP gamma-[35S] autoradiography of rat cortical tissue sections. at 10e-5 M conc; maximal response; format: functional; conditions: filed as agonist; outline: as §1

T1 sequence (Q9QYN8 whole entry): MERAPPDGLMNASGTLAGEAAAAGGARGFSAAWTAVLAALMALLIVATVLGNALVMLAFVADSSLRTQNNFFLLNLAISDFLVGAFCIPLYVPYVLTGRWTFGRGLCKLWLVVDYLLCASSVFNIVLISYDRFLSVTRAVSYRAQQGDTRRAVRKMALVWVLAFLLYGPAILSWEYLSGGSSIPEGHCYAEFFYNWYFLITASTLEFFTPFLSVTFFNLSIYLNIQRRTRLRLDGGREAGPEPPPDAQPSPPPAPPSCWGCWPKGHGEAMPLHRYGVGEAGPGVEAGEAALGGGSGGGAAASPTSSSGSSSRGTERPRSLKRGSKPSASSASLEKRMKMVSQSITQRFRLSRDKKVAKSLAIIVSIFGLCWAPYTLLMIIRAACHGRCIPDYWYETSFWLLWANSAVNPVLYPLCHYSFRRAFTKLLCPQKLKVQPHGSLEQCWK
Sequence of Histamine H3 receptor (Rattus norvegicus) (Q9QYN8 whole entry): as above

For `C[C@H]1NCC[C@@H]1c1c[nH]cn1`, the pD2 [1] was 7.1.
Compound `N[C@H](/C=C/[C@@H]1C[C@H]1c1c[nH]cn1)CC1CCCCC1` has a Ki (Histamine H3 receptor [2]) of 0.398 nM.
`c1nc(CC2CCNCC2)c[nH]1` showed a pD2 [1] of 8.
`Ic1ccc(COCCCc2c[nH]cn2)cc1.NCCc1c[nH]cn1` was tested, and the Antagonist activity [3] was “inactive” and the Antagonist activity [4] was “inactive”.
In the case of `NCCc1c[nH]cn1.N[C@H](COCc1ccc(I)cc1)Cc1c[nH]cn1`, the Antagonist activity [5] is reported as “Partial antagonist”, the Antagonist activity [6] is reported as “Partial antagonist” and the Antagonist activity [7] is reported as “Partial antagonist”. The Antagonist activity [8] was “Partial antagonist”.
`N=C(N)CCCc1c[nH]cn1` gave a pD2 [1] of 9.
With `N[C@@H](COCc1ccc(Br)cc1)Cc1c[nH]cn1` the Agonistic activity [9] was “Partial agonist” and the Agonistic activity [10] was “Partial agonist”.
In the case of `N=C(NCc1ccc(Cl)cc1)SCCCc1c[nH]cn1.NCCc1c[nH]cn1`, the Antagonist activity [3] is reported as “inactive” and the Antagonist activity [4] is reported as “inactive”.
In the case of `NCCc1c[nH]cn1.N[C@@H](COCc1ccc(Br)cc1)Cc1c[nH]cn1`, the Antagonist activity [11] is reported as “Partial antagonist”, the Antagonist activity [12] is reported as “Antagonist” and the Antagonist activity [13] is reported as “Partial agonist”. For the same compound, the Antagonist activity [14] was “Antagonist”.
For `N[C@H](Cc1ccccc1)C(=O)NCCc1c[nH]cn1`, the Ki (Histamine H3 receptor [2]) was > 10000 nM.
In the case of `N[C@H]1C[C@@H]1c1c[nH]cn1` [VUF-5297], the Ki (Histamine H3 receptor [2]) is reported as 25.1 nM.
`NCCc1c[nH]cn1.S=C(NC1CCCCC1)N1CCC(c2c[nH]cn2)CC1` was tested, and the Antagonist activity [15] was “Agonist” and the Antagonist activity [16] was “Antagonist”.
Work on `C[C@H](c1c[nH]cn1)[C@@H](C)N` yielded a pD2 [1] of 8.5.
Compound `C[C@@H]1NCC[C@H]1c1c[nH]cn1` has a pD2 [1] of 7.1.
With `NCCc1c[nH]cn1.N[C@H](COCc1ccccc1)Cc1c[nH]cn1` the Antagonist activity [17] was “Antagonist”, the Antagonist activity [12] was “Antagonist” and the Antagonist activity [18] was “Antagonist”. The Antagonist activity [14] was “Antagonist”.
`C[C@H](N)[C@@H](C)c1c[nH]cn1` was tested, and the pD2 [1] was 6.5.
With `N[C@@H](COCc1ccccc1)Cc1c[nH]cn1` the Agonistic activity [19] was “inactive” and the Agonistic activity [20] was “inactive”.
In the case of `NCCc1c[nH]cn1`, the Agonistic activity [21] is reported as “Agonist”, the Agonistic activity [22] is reported as “Agonist” and the pD2 [1] is reported as 7.2. The Agonist activity [23] was “Agonist” and the Antagonist activity [24] was “Antagonist”.
For `NCCc1c[nH]cn1.N[C@@H](COCc1ccc(I)cc1)Cc1c[nH]cn1`, the Antagonist activity [11] was “Partial antagonist”, the Antagonist activity [12] was “Antagonist” and the Antagonist activity ([13]; filed as antagonist) was “Partial agonist”. For the same compound, the Antagonist activity [14] was “Antagonist”.
For `N[C@@H]1C[C@H]1c1cnc[nH]1` [VUF-5296], the Ki (Histamine H3 receptor [2]) was 3.16 nM.
`NCCc1c[nH]cn1.N[C@@H](COCC1CCCCC1)Cc1c[nH]cn1` was tested, and the Antagonist activity [17] was “Antagonist”, the Antagonist activity [12] was “Antagonist” and the Antagonist activity [18] was “Antagonist”. For the same compound, the Antagonist activity [14] was “Antagonist”.
`NCCc1c[nH]cn1.N[C@@H](COCc1ccccc1)Cc1c[nH]cn1` was tested, and the Antagonist activity [17] was “Antagonist”, the Antagonist activity [12] was “Antagonist” and the Antagonist activity [18] was “Antagonist”. For the same compound, the Antagonist activity [14] was “Antagonist”.
`N[C@H](COCc1ccc(I)cc1)Cc1c[nH]cn1` was tested, and the Agonistic activity [19] was “inactive” and the Agonistic activity [20] was “inactive”.
With `N[C@@H](Cc1ccccc1)C(=O)NCCc1c[nH]cn1` the Ki (Histamine H3 receptor [2]) was 100 nM.
In the case of `NCCc1c[nH]cn1.N[C@H](COCc1ccc(Br)cc1)Cc1c[nH]cn1`, the Antagonist activity [11] is reported as “Partial antagonist”, the Antagonist activity [12] is reported as “Antagonist” and the Antagonist activity [13] is reported as “Partial agonist”. For the same compound, the Antagonist activity [14] was “Antagonist”.
`N=C(N)SCCc1c[nH]cn1` gave a pD2 [1] of 8.1.
With `NCCCCCc1c[nH]cn1` the Agonistic activity [25] was “Agonist” and the Agonistic activity [26] was “Agonist”.
With `N[C@@H](COCc1ccc(I)cc1)Cc1c[nH]cn1` the Agonistic activity [19] was “inactive” and the Agonistic activity [20] was “inactive”.
`CC(C)(C)CCC#C[C@@H]1C[C@H]1c1c[nH]cn1` [CIPRALISANT] was tested, and the pD2 [1] was 8.5 and the Ki (Histamine H3 receptor [2]) was 0.126 nM.
In the case of `N[C@H](COCc1ccc(Br)cc1)Cc1c[nH]cn1`, the Agonistic activity [9] is reported as “Partial agonist” and the Agonistic activity [10] is reported as “Partial agonist”.
With `C[C@@H](N)Cc1c[nH]cn1` the pD2 [1] was 8.4.
`c1ccc(COCCCc2c[nH]cn2)cc1` [PROXYFAN] gave a Ki (Histamine H3 receptor [27]) of 5.01 nM.
Compound `CNCCc1cnc[nH]1` has a pD2 [1] of 7.7.
In the case of `N[C@@H](Cc1ccccc1)C(=O)N[C@@H]1C[C@H]1c1c[nH]cn1`, the pD2 [1] is reported as 8.7.
For `N[C@H](COCc1ccccc1)Cc1c[nH]cn1`, the Agonistic activity [28] was “Partial agonist” and the Agonistic activity [9] was “Partial agonist”.
For `N[C@H](COCC1CCCCC1)Cc1c[nH]cn1`, the Agonistic activity [21] was “Agonist” and the Agonistic activity [22] was “Agonist”.
In the case of `N[C@H](/C=C\[C@@H]1C[C@H]1c1c[nH]cn1)CC1CCCCC1`, the Ki (Histamine H3 receptor [2]) is reported as 100 nM.
With `N[C@@H](COCC1CCCCC1)Cc1c[nH]cn1` the Agonistic activity [29] was “Agonist” and the Agonistic activity [21] was “Agonist”.
With `NCCc1c[nH]cn1.N[C@H](COCC1CCCCC1)Cc1c[nH]cn1` the Antagonist activity [17] was “Antagonist”, the Antagonist activity [12] was “Antagonist” and the Antagonist activity [18] was “Antagonist”. The Antagonist activity [14] was “Antagonist”.
In the case of `N[C@@H](Cc1ccccc1)C(=O)N[C@H]1C[C@@H]1c1c[nH]cn1`, the Ki (Histamine H3 receptor [2]) is reported as 20 nM.
